Measured values from ChEMBL document CHEMBL3616442, “Unconventional Knoevenagel-type indoles: Synthesis and cell-based studies for the identification of pro-apoptotic agents” (Eur J Med Chem, 2015).

Assays:
SK-OV-3 = assay: Growth inhibition of human SKOV3 cells after 48 hrs by sulforhodamine B assay; type: functional; conditions: SK-OV-3, 48 h
SNB-19 = assay: Growth inhibition of human SNB19 cells after 48 hrs by sulforhodamine B assay; type: functional; conditions: SNB-19, 48 h
SR = assay: Growth inhibition of human SR cells after 48 hrs by sulforhodamine B assay; type: functional
PC-3 = assay: Growth inhibition of human PC3 cells after 48 hrs by sulforhodamine B assay; type: functional; conditions: PC-3, 48 h
K562 = assay: Growth inhibition of human K562 cells after 48 hrs by sulforhodamine B assay; type: functional; conditions: K562, 48 h
Procedure, shortened: (§1)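 NCI 60-cell-line screen. Compounds tested at five 10-fold dilutions from 10^-4 to 10^-8 M. Cells exposed for the last 48 h of a 72 h incubation, growth estimated by sulforhodamine B protein assay. GI50 is the concentration giving 50% growth inhibition. Values beyond the tested range are expressed as greater or lesser than the extreme concentration.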

[1] = Growth inhibition of human HOP92 cells after 48 hrs by sulforhodamine B assay; type: functional; conditions: HOP-92, 48 h; procedure, shortened: as §1
SN12C = assay: Growth inhibition of human SN12C cells after 48 hrs by sulforhodamine B assay; type: functional
KM12 = assay: Growth inhibition of human KM12 cells after 48 hrs by sulforhodamine B assay; type: functional; conditions: KM12, 48 h; procedure, shortened: as §1
[2] = Growth inhibition of human SF295 cells after 48 hrs by sulforhodamine B assay; type: functional; conditions: SF-295, 48 h
CAKI-1 = assay: Growth inhibition of human CAKI-1 cells after 48 hrs by sulforhodamine B assay; type: functional; conditions: CAKI-1, 48 h; procedure, shortened: as §1
[3] = Growth inhibition of human Hs 578T cells after 48 hrs by sulforhodamine B assay; type: functional; procedure, shortened: as §1
HCT-116 = assay: Growth inhibition of human HCT116 cells after 48 hrs by sulforhodamine B assay; type: functional; conditions: HCT-116, 48 h; procedure, shortened: as §1
MCF7 = assay: Growth inhibition of human MCF7 cells after 48 hrs by sulforhodamine B assay; type: functional; conditions: MCF7, 48 h; procedure, shortened: as §1
A549 = assay: Growth inhibition of human A549 cells after 48 hrs by sulforhodamine B assay; type: functional; conditions: A549, 48 h; procedure, shortened: as §1
HL-60(TB) = assay: Growth inhibition of human HL-60(TB) cells after 48 hrs by sulforhodamine B assay; type: functional; conditions: HL-60, 48 h
Procedure, shortened: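 NCI 60-cell-line screen, HL-60(TB) included. Compound given at five 10-fold dilutions from 10^-4 to 10^-8 M. Cells exposed for the last 48 h of a 72 h incubation. Growth or viability estimated by sulforhodamine B protein assay. GI50 is the concentration giving 50% growth inhibition. Values outside the tested range are reported as greater or less than the highest or lowest concentration.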

MDA-MB-435 = assay: Growth inhibition of human MDA-MB-435 cells after 48 hrs by sulforhodamine B assay; type: functional; conditions: MDA-MB-435, 48 h; procedure, shortened: as §1
OVCAR-3 = assay: Growth inhibition of human OVCAR3 cells after 48 hrs by sulforhodamine B assay; type: functional; conditions: OVCAR-3, 48 h; procedure, shortened: as §1
[4] = Growth inhibition of human RPMI8226 cells after 48 hrs by sulforhodamine B assay; type: functional; conditions: RPMI-8226, 48 h
MDA-MB-231 = assay: Growth inhibition of human MDA-MB-231 cells after 48 hrs by sulforhodamine B assay; type: functional; conditions: MDA-MB-231, 48 h; procedure, shortened: as §1
NCI-H322M = assay: Growth inhibition of human NCI-H322M cells after 48 hrs by sulforhodamine B assay; type: functional; procedure, shortened: as §1
UACC-62 = assay: Growth inhibition of human UACC62 cells after 48 hrs by sulforhodamine B assay; type: functional; conditions: UACC-62, 48 h
NCI-H460 = assay: Growth inhibition of human NCI-H460 cells after 48 hrs by sulforhodamine B assay; type: functional; conditions: NCI-H460, 48 h; procedure, shortened: as §1
[5] = Growth inhibition of human RXF393 cells after 48 hrs by sulforhodamine B assay; type: functional; conditions: RXF 393, 48 h
SK-MEL-5 = assay: Growth inhibition of human SK-MEL-5 cells after 48 hrs by sulforhodamine B assay; type: functional; conditions: SK-MEL-5, 48 h
SNB-75 = assay: Growth inhibition of human SNB75 cells after 48 hrs by sulforhodamine B assay; type: functional; conditions: SNB-75, 48 h
NCI-H23 = assay: Growth inhibition of human NCI-H23 cells after 48 hrs by sulforhodamine B assay; type: functional; conditions: NCI-H23, 48 h; procedure, shortened: as §1
NCI-H226 = assay: Growth inhibition of human NCI-H226 cells after 48 hrs by sulforhodamine B assay; type: functional; conditions: NCI-H226, 48 h; procedure, shortened: as §1
T47D = assay: Growth inhibition of human T47D cells after 48 hrs by sulforhodamine B assay; type: functional
MT4 = assay: Antiproliferative activity against human MT4 cells after 96 hrs by MTT assay; type: functional, cell-based; conditions: MT4, 96 h
Procedure, shortened: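 Exponentially growing MT-4 cells (CD4+ human T-cells carrying integrated HTLV-1 genome), seeded at 1×10^5 cells/mL in RPMI-1640 with 10% FCS and antibiotics. Serial dilutions of compound (DMSO stock 100 mM, diluted in medium), 37 °C, 5% CO₂, 96 h. Viability read by MTT. 50% inhibition versus untreated controls by linear regression. Mean ± SD of three independent determinations.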

[6] = Growth inhibition of human MOLT4 cells after 48 hrs by sulforhodamine B assay; type: functional; conditions: MOLT-4, 48 h; procedure, shortened: as §1
786-0 = assay: Growth inhibition of human 786-0 cells after 48 hrs by sulforhodamine B assay; type: functional; conditions: 786-0, 48 h; procedure, shortened: as §1
[7] = Growth inhibition of human COLO205 cells after 48 hrs by sulforhodamine B assay; type: functional; conditions: COLO 205, 48 h; procedure, shortened: as §1
M14 = assay: Growth inhibition of human M14 cells after 48 hrs by sulforhodamine B assay; type: functional; conditions: M14, 48 h; procedure, shortened: as §1
SW-620 = assay: Growth inhibition of human SW620 cells after 48 hrs by sulforhodamine B assay; type: functional; conditions: SW-620, 48 h
[8] = Growth inhibition of human SF539 cells after 48 hrs by sulforhodamine B assay; type: functional; conditions: SF-539, 48 h
HT-29 = assay: Growth inhibition of human HT-29 cells after 48 hrs by sulforhodamine B assay; type: functional; conditions: HT-29, 48 h; procedure, shortened: as §1
[9] = Growth inhibition of human NCI-ADR-RES cells after 48 hrs by sulforhodamine B assay; type: functional; procedure, shortened: as §1
SF-268 = assay: Growth inhibition of human SF268 cells after 48 hrs by sulforhodamine B assay; type: functional; conditions: SF-268, 48 h
U-251 = assay: Growth inhibition of human U251 cells after 48 hrs by sulforhodamine B assay; type: functional; conditions: U-251, 48 h
SK-MEL-28 = assay: Growth inhibition of human SK-MEL-28 cells after 48 hrs by sulforhodamine B assay; type: functional; conditions: SK-MEL-28, 48 h
HOP-62 = assay: Growth inhibition of human HOP62 cells after 48 hrs by sulforhodamine B assay; type: functional; conditions: HOP-62, 48 h; procedure, shortened: as §1
SK-MEL-2 = assay: Growth inhibition of human SK-MEL-2 cells after 48 hrs by sulforhodamine B assay; type: functional; conditions: SK-MEL-2, 48 h
A498 = assay: Growth inhibition of human A498 cells after 48 hrs by sulforhodamine B assay; type: functional; conditions: A498, 48 h; procedure, shortened: as §1
IGROV-1 = assay: Growth inhibition of human IGROV1 cells after 48 hrs by sulforhodamine B assay; type: functional; conditions: IGROV-1, 48 h; procedure, shortened: as §1
MDA-MB-468 = assay: Growth inhibition of human MDA-MB-468 cells after 48 hrs by sulforhodamine B assay; type: functional; conditions: MDA-MB-468, 48 h; procedure, shortened: as §1
HCT-15 = assay: Growth inhibition of human HCT15 cells after 48 hrs by sulforhodamine B assay; type: functional; conditions: HCT-15, 48 h; procedure, shortened: as §1
DU-145 = assay: Growth inhibition of human DU145 cells after 48 hrs by sulforhodamine B assay; type: functional; conditions: DU-145, 48 h; procedure, shortened: as §1

COc1ccc(-c2[nH]c3ccc(OC)cc3c2C=C(C#N)C#N)cc1
GI50 (SK-OV-3): 892 nM
GI50 (SNB-19): 13700 nM
GI50 (SR): 152 nM
GI50 (PC-3): 342 nM
GI50 (K562): 345 nM
GI50 [1]: 23000 nM
GI50 (SN12C): 15900 nM
GI50 (KM12): 590 nM
GI50 [2]: 306 nM
GI50 (CAKI-1): 392 nM
GI50 [3]: 513 nM
GI50 (HCT-116): 487 nM
GI50 (MCF7): 385 nM
GI50 (A549): 3800 nM
GI50 (HL-60(TB)): 363 nM
GI50 (MDA-MB-435): 122 nM
GI50 (OVCAR-3): 424 nM
GI50 [4]: 5100 nM
GI50 (MDA-MB-231): 1300 nM
GI50 (NCI-H322M): 380 nM
GI50 (UACC-62): 357 nM
GI50 (NCI-H460): 472 nM
GI50 [5]: 5500 nM
GI50 (SK-MEL-5): 324 nM
GI50 (SNB-75): 593 nM
GI50 (NCI-H23): 2000 nM
GI50 (NCI-H226): 1500 nM
GI50 (T47D): 2600 nM
EC50 (MT4): 300 nM
GI50 [6]: 369 nM
GI50 (786-0): 14300 nM
GI50 [7]: 291 nM
GI50 (M14): 308 nM
GI50 (SW-620): 579 nM
GI50 [8]: 774 nM
GI50 (HT-29): 407 nM
GI50 [9]: 403 nM
GI50 (SF-268): 1700 nM
GI50 (U-251): 635 nM
GI50 (SK-MEL-28): 1700 nM
GI50 (HOP-62): 3300 nM
GI50 (SK-MEL-2): 5900 nM
GI50 (A498): 75 nM
GI50 (IGROV-1): 5800 nM
GI50 (MDA-MB-468): 503 nM
GI50 (HCT-15): 778 nM
GI50 (DU-145): 917 nM
